One test addresses T1, Aminopeptidase N (Sus scrofa, UniProt P15145).
T1 sequence (P15145 whole entry): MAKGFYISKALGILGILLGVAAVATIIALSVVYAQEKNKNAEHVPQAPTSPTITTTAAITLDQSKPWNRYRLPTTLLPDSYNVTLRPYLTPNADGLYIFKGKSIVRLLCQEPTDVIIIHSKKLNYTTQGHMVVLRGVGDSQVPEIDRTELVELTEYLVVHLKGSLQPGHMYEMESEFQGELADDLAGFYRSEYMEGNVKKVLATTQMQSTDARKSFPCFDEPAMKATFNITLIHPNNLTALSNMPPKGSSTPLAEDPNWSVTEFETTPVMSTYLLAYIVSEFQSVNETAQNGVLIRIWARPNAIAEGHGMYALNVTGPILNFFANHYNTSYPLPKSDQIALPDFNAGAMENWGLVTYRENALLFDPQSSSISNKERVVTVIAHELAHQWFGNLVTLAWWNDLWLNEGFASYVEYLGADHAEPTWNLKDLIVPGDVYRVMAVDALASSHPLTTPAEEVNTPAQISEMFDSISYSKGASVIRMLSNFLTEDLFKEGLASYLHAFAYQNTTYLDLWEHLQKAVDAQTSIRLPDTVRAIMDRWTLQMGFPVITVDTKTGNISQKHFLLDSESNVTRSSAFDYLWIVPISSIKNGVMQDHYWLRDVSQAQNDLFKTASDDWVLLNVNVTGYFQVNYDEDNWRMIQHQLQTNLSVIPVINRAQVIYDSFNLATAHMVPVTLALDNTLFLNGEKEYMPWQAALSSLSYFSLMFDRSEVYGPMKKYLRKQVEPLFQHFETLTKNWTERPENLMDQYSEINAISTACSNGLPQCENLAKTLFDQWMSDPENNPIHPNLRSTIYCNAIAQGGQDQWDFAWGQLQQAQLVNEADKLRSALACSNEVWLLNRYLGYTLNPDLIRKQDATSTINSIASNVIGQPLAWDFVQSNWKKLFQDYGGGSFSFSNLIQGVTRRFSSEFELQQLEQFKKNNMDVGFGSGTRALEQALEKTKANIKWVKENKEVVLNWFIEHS
As to the kind of experiment: Inhibition of porcine kidney microsome APN assessed as L-Leu-p-nitroanilide hydrolysis. An outline of the steps: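 Porcine kidney microsomal aminopeptidase, 4 mg/ml final, in PBS pH 7.2 at 37 °C. Inhibitor solutions made in assay buffer and adjusted to pH 7.5, preincubated with enzyme 30 min at room temperature.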

For test [1], the target named is 72 kDa type IV collagenase (Homo sapiens, UniProt P08253). Nature of the test: Inhibition of MMP2. An outline of the steps: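 Gelatinase A (MMP-2) with synthetic substrate and inhibitor in sodium borate (50 mmol/l, pH 8.5), incubated 30 min at 37 °C. Then 0.03% TNBS added for a further 20 min and absorbance read at 450 nm.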
72 kDa type IV collagenase, sequence (P08253 whole entry): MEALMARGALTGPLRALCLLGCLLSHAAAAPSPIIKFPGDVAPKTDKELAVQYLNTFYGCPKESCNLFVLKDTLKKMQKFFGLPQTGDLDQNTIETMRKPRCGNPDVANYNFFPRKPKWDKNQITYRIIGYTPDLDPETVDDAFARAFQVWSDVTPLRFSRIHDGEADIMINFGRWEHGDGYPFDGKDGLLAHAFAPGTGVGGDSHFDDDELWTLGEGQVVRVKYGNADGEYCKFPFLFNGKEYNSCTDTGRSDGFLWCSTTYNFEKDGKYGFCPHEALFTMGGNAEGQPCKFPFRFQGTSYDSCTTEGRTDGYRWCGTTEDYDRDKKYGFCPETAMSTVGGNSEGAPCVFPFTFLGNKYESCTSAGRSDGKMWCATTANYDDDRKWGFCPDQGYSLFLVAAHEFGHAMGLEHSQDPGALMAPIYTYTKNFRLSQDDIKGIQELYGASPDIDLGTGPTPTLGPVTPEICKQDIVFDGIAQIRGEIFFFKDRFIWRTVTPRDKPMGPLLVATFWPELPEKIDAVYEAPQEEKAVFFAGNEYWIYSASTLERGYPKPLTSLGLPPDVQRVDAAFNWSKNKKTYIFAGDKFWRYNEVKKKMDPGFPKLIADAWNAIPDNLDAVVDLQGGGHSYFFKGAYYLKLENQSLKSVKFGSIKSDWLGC
The subject of a further test is HL-60. Nature of the test: Antiproliferative activity against human HL60 cells after 48 hrs by MTT assay. Type of test: functional, cell-based. The note with it: HL-60, 48 h. In short, it runs like this:
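HL-60 cells kept in RPMI1640 with 10% FBS at 37 °C, 5% CO2. Seeded 10,000 cells per well, grown 4 h, then exposed to 1600, 800, 400, 200 or 100 µg/ml for 48 h. Added 0.5% MTT, incubated 4 h, dissolved formazan in DMSO and read OD at 570 nm. Mean and SE of five independent experiments.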

Structures are written as SMILES.

What is called IC50 is the concentration that inhibits the measured activity by half.

As for `CCCNC(=O)C[C@@H](NC(=O)/C=C/c1ccccc1)C(=O)NO`, the IC50 came out at 36 µM at Aminopeptidase N and 131 µM in test [1].

For the compound `O=C(/C=C/c1ccccc1)N[C@H](CC(=O)Nc1ccc([N+](=O)[O-])cc1)C(=O)NO`, the IC50 at Aminopeptidase N amounted to 189 µM.

On to `O=C(/C=C/c1ccccc1)N[C@H](CC(=O)Nc1cccc(Cl)c1)C(=O)O`, for which the IC50 at Aminopeptidase N was 719 µM.

Regarding `O=C(/C=C/c1ccccc1)N[C@H](CC(=O)Nc1cccc2ccccc12)C(=O)NO`, the IC50 at Aminopeptidase N was 2050 µM.

Consider `O=C(/C=C/c1ccccc1)N[C@H](CC(=O)Nc1ccc(Cl)cc1)C(=O)O`, for which the 50% inhibitory concentration (IC50) at Aminopeptidase N is 349 µM.

Consider `O=C(/C=C/c1ccccc1)N[C@H](CC(=O)Nc1ccccc1Cl)C(=O)O`, for which the IC50 on Aminopeptidase N was determined as 263 µM.

For `CC(C)NC(=O)C[C@@H](NC(=O)/C=C/c1ccccc1)C(=O)NO`, the IC50 on Aminopeptidase N is 65.9 µM.

Consider `CCCCCCCCCCCCNC(=O)C[C@@H](NC(=O)/C=C/c1ccccc1)C(=O)NO`, for which the half-maximal inhibitory concentration (IC50) was 438 µM on Aminopeptidase N and over 1000 µM in test [1].

Regarding `CCCCCCCCNC(=O)C[C@@H](NC(=O)/C=C/c1ccccc1)C(=O)NO`, the IC50 at Aminopeptidase N was found to be 18.5 µM.

On to `O=C(/C=C/c1ccccc1)N[C@H](CC(=O)Nc1ccccc1)C(=O)NO`, for which, on Aminopeptidase N, the IC50 stood at 115 µM.

For the compound `O=C(/C=C/c1ccccc1)N[C@H](CC(=O)Nc1cccc([N+](=O)[O-])c1)C(=O)NO`, the results for the IC50 (on Aminopeptidase N; in test [1]) were 1440 µM and over 1000 µM, respectively.

Consider `CCCCCCCCCCCCNC(=O)C[C@@H](NC(=O)/C=C/c1ccccc1)C(=O)O`, for which the IC50 on Aminopeptidase N worked out at 962 µM.

`O=C(/C=C/c1ccccc1)N[C@H](CC(=O)NCc1ccccc1)C(=O)NO`: the IC50 on Aminopeptidase N came to 65.1 µM.

Take `CCCCCNC(=O)C[C@@H](NC(=O)/C=C/c1ccccc1)C(=O)O`: on Aminopeptidase N, the IC50 turned out to be 204 µM.

Turning to `CCCCCCNC(=O)C[C@@H](NC(=O)/C=C/c1ccccc1)C(=O)NO`, the values for the IC50 (at Aminopeptidase N; in test [1]) were 18.1 µM and 179 µM, respectively.

Take `O=C(/C=C/c1ccccc1)N[C@H](CC(=O)Nc1ccccc1Cl)C(=O)NO`: the IC50 on Aminopeptidase N was 86.6 µM; in test [1] it was over 1000 µM.

In the case of `O=C(/C=C/c1ccccc1)N[C@H](CC(=O)Nc1cccc(Cl)c1)C(=O)NO`, the 50% inhibitory concentration (IC50) was 1210 µM at Aminopeptidase N and over 1000 µM in test [1].

Consider `CC(C)NC(=O)C[C@@H](NC(=O)/C=C/c1ccccc1)C(=O)O`, for which the IC50 on Aminopeptidase N amounted to 2200 µM.

In the case of `CCCCNC(=O)C[C@@H](NC(=O)/C=C/c1ccccc1)C(=O)O`, the IC50 on Aminopeptidase N is 190 µM.

As for `O=C(/C=C/c1ccccc1)N[C@H](CC(=O)Nc1ccc(Cl)cc1)C(=O)NO`, the IC50 at Aminopeptidase N is 192 µM; in test [1], 197 µM.

Take `O=C(/C=C/c1ccccc1)N[C@H](CC(=O)Nc1cccc([N+](=O)[O-])c1)C(=O)O`: the IC50 is 1780 µM on Aminopeptidase N and over 1000 µM in test [1].

In the case of `O=C(/C=C/c1ccccc1)N[C@H](CC(=O)Nc1ccc([N+](=O)[O-])cc1)C(=O)O`, the IC50 at Aminopeptidase N stood at 273 µM.

Consider `CCCCNC(=O)C[C@@H](NC(=O)/C=C/c1ccccc1)C(=O)NO`, for which the IC50 on Aminopeptidase N was 11.1 µM; in test [1], 232 µM; with HL-60 it was 780 µM.

With `CCCCCNC(=O)C[C@@H](NC(=O)/C=C/c1ccccc1)C(=O)NO`, the IC50 was determined as 17.4 µM on Aminopeptidase N and 197 µM in test [1].

Take `O=C(/C=C/c1ccccc1)N[C@H](CC(=O)Nc1cccc2ccccc12)C(=O)O`: the IC50 on Aminopeptidase N is 739 µM; in test [1] it was over 1000 µM.

As for `O=C(/C=C/c1ccccc1)N[C@H](CC(=O)NCc1ccccc1)C(=O)O`, the half-inhibitory concentration (IC50) at Aminopeptidase N worked out at 207 µM.

Turning to `CCCCCCCCNC(=O)C[C@@H](NC(=O)/C=C/c1ccccc1)C(=O)O`, the IC50 at Aminopeptidase N is 232 µM; in test [1], over 1000 µM.

`O=C(/C=C/c1ccccc1)N[C@H](CC(=O)Nc1ccccc1)C(=O)O`: the half-inhibitory concentration (IC50) was 232 µM on Aminopeptidase N and over 1000 µM in test [1].

Take `CCCNC(=O)C[C@@H](NC(=O)/C=C/c1ccccc1)C(=O)O`: the IC50 at Aminopeptidase N stood at 9110 µM.

On to `CC(C)C[C@H](NC(=O)[C@@H](O)[C@H](N)Cc1ccccc1)C(=O)O` [UBENIMEX], for which the concentration for half-maximal inhibition (IC50) in the test with HL-60 amounted to 920 µM.

For the origin of these results see ChEMBL document CHEMBL1152631, “Design, synthesis, and preliminary studies of the activity of novel derivatives of N-cinnamoyl-L-aspartic acid as inhibitors of aminopeptidase N/CD13” (Bioorg Med Chem, 2009).
